Reference: ChEMBL document CHEMBL1629587, “Discovery of a small-molecule inhibitor of {beta}-1,6-glucan synthesis” (2009)
Values after ≈ are worked out from the molar mass of the structure shown. Active and inactive are the calls of the source. The calls are words filed in the database; no cut-off is given here.

Columns and labels:
Candida albicans [1] = assay: Antifungal activity against Candida albicans ATCC 24433 after 24 hrs by microdilution method; type: functional; details: ATCC 24433, 24 h
Method in brief: (§1)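 CLSI broth microdilution run at 30°C instead of standard temperature; starting inoculum 1 × 10^3 to 3 × 10^3 cells/ml; DMSO under 1% final. Endpoints: MIC-0 = lowest concentration giving an optically clear well; MIC-2 = 50% drop versus drug-free control in absorbance at 570 nm with alamar blue redox indicator, used because treated cells clump.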

Nakaseomyces glabratus = assay: Antifungal activity against Candida glabrata IFO0622 after 24 hrs by microdilution method; type: functional; details: IFO0622, 24 h; method in brief: as §1
Candida tropicalis [2] = assay: Antifungal activity against Candida tropicalis ATCC 200956 after 24 hrs by microdilution method; type: functional; details: ATCC 200956, 24 h; method in brief: as §1
Candida tropicalis [3] = assay: Antifungal activity against Candida tropicalis TIMM0313 after 24 hrs by microdilution method; type: functional; details: TIMM0313, 24 h; method in brief: as §1
Candida albicans [4] = assay: Fungicidal activity against Candida albicans ATCC 24433 after 24 hrs by microdilution method; type: functional; details: ATCC 24433, 24 h
Method in brief: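 Fungicidal concentration: after the MIC plate read, 4 μl from each well transferred into 200 μl MOPS-buffered RPMI, incubated 24 h at 30°C; MFC = lowest drug concentration with no visible growth.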

Candida albicans [5] = assay: Inhibition of hyphal elongation of Candida albicans ATCC 24433 at 1 ug/ml after 6 hrs by microscopy; type: functional, organism-based
Method in brief: (§2)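 Hyphae induced in HFM-7 medium (Lee's medium also used) on type I collagen-coated wells, drug 0, 1, 4 or 16 μg/ml; static culture at 37°C, viewed by light microscopy after 6 h or 24 h.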

Candida albicans [6] = assay: Inhibition of hyphal elongation of Candida albicans ATCC 24433 at 4 ug/ml after 6 hrs by microscopy; type: functional, organism-based; method in brief: as §2
Candida albicans [7] = assay: Inhibition of hyphal elongation of Candida albicans ATCC 24433 at 4 ug/ml after 24 hrs by microscopy; type: functional, organism-based; method in brief: as §2
Cryptococcus neoformans = assay: Antifungal activity against Cryptococcus neoformans ATCC 90112 at 32 ug/ml after 24 hrs by microdilution method; type: functional, organism-based; method in brief: as §1
Staphylococcus aureus = assay: Antibacterial activity against Staphylococcus aureus 209P; type: functional
Saccharomyces cerevisiae [8] = assay: Inhibition of chitin synthesis in Saccharomyces cerevisiae AY-10 assessed as reduction in [14C]glucose incorporation at 0.078 to 1.25 ug/ml after 1 hr; type: functional, organism-based
Method in brief: (§3)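 Exponential cells in RPMI 1640 at A595 about 0.6, pulse-labelled with [14C]glucose 2 μCi/ml plus drug at 30°C, sampled at 1 and 3 h. Cell wall fractionated: mannan from 3% NaOH extracts at 80°C by Fehling's reaction; residue digested with Zymolyase 100T (1 mg/ml), insoluble part = chitin; β-1,3-glucan = total glucan minus dialysed β-1,6-glucan. Scintillation counting; % change versus untreated.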

Saccharomyces cerevisiae [9] = assay: Inhibition of mannan synthesis in Saccharomyces cerevisiae AY-10 assessed as reduction in [14C]glucose incorporation at 0.078 to 1.25 ug/ml after 1 hr; type: functional, organism-based; method in brief: as §3
Saccharomyces cerevisiae [10] = assay: Inhibition of mannan synthesis in Saccharomyces cerevisiae AY-10 assessed as reduction in [14C]glucose incorporation at 0.078 to 1.25 ug/ml after 3 hrs; type: functional, organism-based; method in brief: as §3
Saccharomyces cerevisiae [11] = assay: Fungicidal activity against Saccharomyces cerevisiae AY-10-R15 mutant after 24 hrs by microdilution method; type: functional; details: AY-10-R15, 24 h
Saccharomyces cerevisiae [12] = assay: Fungicidal activity against Saccharomyces cerevisiae AY-10-R16 mutant after 24 hrs by microdilution method; type: functional; details: AY-10-R16, 24 h
Saccharomyces cerevisiae [13] = assay: Fungicidal activity against Saccharomyces cerevisiae CT-1a mutant after 24 hrs by microdilution method; type: functional
Saccharomyces cerevisiae [14] = assay: […] activity against Saccharomyces cerevisiae AY-10 transformed with empty vector pRS416 after 24 hrs by microdilution method; type: functional; details: AY-10, 24 h
PC-6 = assay: Cytotoxicity against human PC6 cells; type: functional
Method in brief: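 Human PC-6 lung cancer cells; growth inhibition read as GI50; DMSO kept below 0.5% final for human cells.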

CCc1c(C)c(C#N)c2nc3ccccc3n2c1NCCN(CC)CC
MIC (Candida albicans [1]): 32 µg/mL (≈ 91.6 µM) | MIC50 (Candida albicans [1]): 8 µg/mL (≈ 22.9 µM) | MIC (Nakaseomyces glabratus): 2 µg/mL (≈ 5.72 µM) | MIC50 (Nakaseomyces glabratus): 1 µg/mL (≈ 2.86 µM) | MIC (Candida tropicalis [2]): 1 µg/mL (≈ 2.86 µM) | MIC50 (Candida tropicalis [2]): 1 µg/mL (≈ 2.86 µM) | MIC (Candida tropicalis [3]): 8 µg/mL (≈ 22.9 µM) | MIC50 (Candida tropicalis [3]): 1 µg/mL (≈ 2.86 µM) | MFC (Candida albicans [4]): > 32 µg/mL | inhibition (Candida albicans [5]): Active | inhibition (Candida albicans [6]): Active | inhibition (Candida albicans [7]): Active | Activity (Cryptococcus neoformans): inactive | MIC (Staphylococcus aureus): > 32 µg/mL | inhibition (Saccharomyces cerevisiae [8]): inactive | inhibition (Saccharomyces cerevisiae [9]): inactive | inhibition (Saccharomyces cerevisiae [10]): inactive | MIC (Saccharomyces cerevisiae [11]): > 64 µg/mL | MIC (Saccharomyces cerevisiae [12]): 4 µg/mL (≈ 11.4 µM) | MIC (Saccharomyces cerevisiae [13]): 8 µg/mL (≈ 22.9 µM) | MIC (Saccharomyces cerevisiae [14]): 2 µg/mL (≈ 5.72 µM) | GI50 (PC-6): > 16 µg/mL
